Results gathered from unrelated publications.
Lines come from different studies, so protocols differ.
CASP3: Caspase-3 (CASP3, Homo sapiens, UniProt P42574)
CAMK4: Calcium/calmodulin-dependent protein kinase type IV (CAMK4, Homo sapiens, UniProt Q16566)
SMO D473H: Protein smoothened (SMO, Homo sapiens, UniProt Q99835, D473H)

The inhibition of `Cc1ncc(C)n2nc(/C=C/c3nc(N4CCCC4)cc(N4CCOCC4)n3)nc12` is reported as 0% (CASP3; enzyme activity, inhibitor; 10 µM).
The inhibition of `CC(=O)N[C@@H](CC(=O)O)C(=O)N[C@@H](CC(N)=O)C(=O)N[C@@H](CC(C)C)C(=O)N[C@H](C=O)CC(=O)O` is reported as 10% (CASP3; enzyme activity, inhibitor; 1 nM).
With `COc1ncccc1-c1cnn2ccc(N3CCN(C(=O)OC(C)C)CC3)nc12` the remaining binding was 100% (CAMK4; binding, competition with immobilised ligand; 1 µM).
`Nc1ncc(-c2nc(N3CCOCC3)nc(N3CCOCC3)n2)c(C(F)F)n1` gave a remaining binding of 100% (Mitogen-activated protein kinase 15 (MAPK15, Homo sapiens, UniProt Q8TD08); binding, competition with immobilised ligand; 10 µM).
`CCN(CC)CCCC[C@H](NC(=O)[C@H](CC(C)C)NC(=O)[C@H](C)NC(=O)[C@H](Cc1ccccc1)NC(=O)c1ccc(C(C)(C)C)cc1)C(=O)N[C@@H](CO)C(=O)OC` gave a ΔTm of 0.04 °C (Histone-lysine N-methyltransferase 2A (KMT2A, Homo sapiens, UniProt Q03164); thermal stability, DSF; 25 µM).
With `CC1=C2C[C@H]3[C@@H](CC=C4C[C@@H](O)CC[C@@]43C)[C@@H]2CC[C@]12O[C@@H]1C[C@H](C)CN[C@H]1[C@H]2C` the Emax was -99.2% (Protein smoothened (SMO, Homo sapiens, UniProt Q99835); GTPγS binding, agonist, radiometric; cell membranes).
With `C#Cc1n[nH]c2c(-c3cn(C(C)c4ccccn4)c(=O)[nH]c3=O)cc(F)cc12` (centres unmarked) the inhibition was 4.8% (AP2-associated protein kinase 1 (AAK1, Homo sapiens, UniProt Q2M2I8); enzyme activity, inhibitor; 1 µM).
With `Cc1cnc(-c2cc(N3CCN(C(=O)CCS(C)(=O)=O)CC3)ncc2Cl)c(C)c1` the Emax was -76.3% (SMO D473H; GTPγS binding, agonist, radiometric; cell membranes).
For `O=C(Nc1cccnn1)N1CCN([C@@H]2CCOc3cc(C(F)(F)F)ccc32)CC1`, the inhibition was 18% (Peroxisome proliferator-activated receptor gamma (PPARG, Homo sapiens, UniProt P37231); cell-free assay; 20 µM).
For `COc1cc(C(=O)NC(N)=Nc2ccc(C)c(NC(=O)c3ccc(-c4ccccc4)cc3)c2)cc(OC)c1OC`, the Emax was -115% (SMO D473H; GTPγS binding, agonist, radiometric; cell membranes).
`Cc1nn(C)cc1-c1nc2c(N3CCN(Cc4ccc(Cl)cc4)CC3)c(Cl)cnc2[nH]1` has a remaining binding of 100% (CAMK4; binding, competition with immobilised ligand; 1 µM).
